These entries were drawn from the full list.
PGC1a acetyl up: compounds raising PGC1a acetylation signal, primary screen, PGC1a modulator project, cell-based, U2OS, AlphaScreen, signal-increasing mode | overnight | activation, % at 15.6 µM | hit rate 0.21% among 350,000 | AID 651723, 2012;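 active = every replicate reaching activation of at least 50%, whatever the mean replicate activation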;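 also: hits raise the AlphaScreen acetylation signal above neutral controls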
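Incubation: overnight compound treatment, 37 °C. System: U2OS cells transduced with flag-tagged PGC1a and GCN5 acetyltransferase. Detection: AlphaScreen lysate read. Compound: single-point compound dosing.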
Large screens that a line does not name were inactive.

COC(=O)COc1c(/C=C\c2nc(O)c([N+](=O)[O-])c(=O)[nH]2)cccc1OC	none
O=C(c1ccc(F)cc1)C(CN1CCOCC1)c1ccccc1 (centres undefined)	none
CCCSCC(=O)Nc1ncc2c(n1)-c1ccccc1CC2	none
CN(C)C(=O)C[C@H]1CC[C@@H](NC(=O)C2CCC2)[C@H](CO)O1	none
CC(C)NC(=O)N(C)C[C@H]1Oc2c(NS(=O)(=O)c3cn(C)cn3)cccc2C(=O)N([C@@H](C)CO)C[C@@H]1C	none
COc1ccc(CN(C)C[C@@H]2Oc3ccc(NS(=O)(=O)c4c(C)noc4C)cc3C(=O)N([C@@H](C)CO)C[C@@H]2C)cc1	none
Nc1nc(F)nc2c1ncn2[C@@H]1O[C@H](CO)[C@@H](O)[C@H]1O	none
Fc1ccc(CNC(=S)NCc2ccc(F)cc2)cc1	none
CCC(=O)NCc1c(C)c(C)n(Cc2ccccc2)c1-n1cccc1	none
C#CCN(C[C@@H]1[C@@H](OC(=O)NCC2CCCCC2)[C@@H](OC(=O)NCC2CCCCC2)Cn2c(=O)ccc(=O)n21)S(=O)(=O)c1ccc(C)cc1	none
COc1ccccc1CN1C[C@@H]2C[C@@H](c3cccc(C)n3)N3CCC[C@@]23C1=O	none
COc1ccccc1CN1CCCC(C(=O)N(C)Cc2ccccc2)C1 (centres undefined)	none
O=C(Nc1ccc(C(F)(F)F)cc1)N1C[C@@H]2N[C@H](C1)C2c1ccc(-c2ccccc2)cc1 (some centres undefined)	none
Cc1ccccc1-n1nnnc1Sc1nnnn1-c1ccccc1	none
O=C(COC(=O)c1ccco1)NCc1ccc2c(c1)OCO2	none
C/C=C(/C)C(=O)O[C@@H]1c2cc(OC)c(OC)c(OC)c2-c2c(cc3c(c2OC)OCO3)C[C@H](C)[C@]1(C)O	PGC1a acetyl up 167
CC(=O)N(Cc1ccc(F)cc1)C1=C(NCCc2ccccc2)C(=O)c2ccccc2C1=O	none
CC(=O)c1cccc(-n2nnnc2SCC(=O)NNC(=O)C(C)C)c1	none
CCn1c(Oc2ccccc2F)nc2c1c(=O)n(C)c(=O)n2C	none
COc1ccccc1NC(=O)CCC(=O)Nc1ccccc1OC	PGC1a acetyl up 54
O=C(Nc1cccc2[nH]ncc12)c1ccc(F)cc1	none
Cn1c(O)c(C(C#N)=C2N=c3ccccc3=N2)c2ccccc21	PGC1a acetyl up 72
CC(=O)NC(c1cccc(F)c1)c1nc(-c2cccc(C(C)C)c2)cs1 (centres undefined)	none
C[C@H]1CCC/C=C/[C@@H]2C[C@H](O)C[C@H]2[C@H](O)[C@H](S(=O)c2ccc(O)cc2)CC(=O)O1 (some centres undefined)	none
O=C(CNc1cccc([N+](=O)[O-])c1)N/N=C/c1ccc([N+](=O)[O-])o1	PGC1a acetyl up 91.5
COC(=O)C(=Cc1ccc(OCc2ccc([N+](=O)[O-])cc2)c(OC)c1)C(=O)OC	none
COc1ccc(-c2ccc(C3[C@@H]4CN(C(=O)Nc5cccc(F)c5)C[C@H]3N4)cc2)cc1 (some centres undefined)	PGC1a acetyl up 64.3
CC(C)NC(=O)N(C)C[C@H]1OCc2cnnn2CCCC(=O)N([C@@H](C)CO)C[C@H]1C	none
Nc1[nH]ncc1N=Nc1ccc(Cl)cc1	PGC1a acetyl up 65
COc1ccc(NC(=O)Cn2ncc(Cl)c(Cl)c2=O)cc1S(=O)(=O)N1CCOCC1	PGC1a acetyl up 105
COc1ccc2nc(NCc3cccnc3)sc2c1	none
C[C@H](CO)N1C[C@H](C)[C@H](CN(C)Cc2ccncc2)OCc2cn(nn2)CCCC1=O	none
CC(C)C#Cc1ccc([C@@H]2[C@H]3CN(C(=O)NC4CCCC4)CC(=O)N3[C@H]2CO)cc1	none
CCCNC(=O)COC(=O)c1ccccc1C(=O)c1ccc(Cl)c([N+](=O)[O-])c1	PGC1a acetyl up 126.9
C[C@@H]1CN([C@@H](C)CO)C(=O)c2ccccc2-c2ccccc2CO[C@@H]1CN(C)C(=O)Nc1cccc(Cl)c1Cl	none
CC(=O)c1c(COC(=O)c2ccccc2)nc2ccccc2[n+]1[O-]	none
Cc1ccccc1-c1ccc(C2[C@@H]3CN(S(=O)(=O)c4ccccc4C)C[C@H]2N3)cc1 (some centres undefined)	PGC1a acetyl up 92.3
CCCCCCC(=O)Nc1ccc(C(=O)N/N=C/c2cccnc2)cc1	PGC1a acetyl up 417.3
CSCCC(NC(=O)OC(C)(C)C)C(=O)Oc1ccc2c(=O)c(-c3ccc4c(c3)OCCO4)coc2c1 (centres undefined)	PGC1a acetyl up 73.2
CCOC(=O)c1ccc(-c2c(-c3cc(OC)c(OC)c(OC)c3)noc2C)cc1F	PGC1a acetyl up 59
O=C(NNS(=O)(=O)c1ccc(F)cc1)c1ccc(S(=O)(=O)N2CCCCC2)cc1	none
C[C@H]1CN([C@@H](C)CO)C(=O)CCCn2cc(nn2)CO[C@H]1CN(C)S(=O)(=O)c1ccc(Cl)cc1	none
Cc1nc(Nc2ccc(S(N)(=O)=O)cc2)sc1C(=O)Nc1ccccc1	none
C[C@@H]1CN([C@H](C)CO)S(=O)(=O)c2ccc(C#CC3CCCC3)cc2O[C@H]1CN(C)C	PGC1a acetyl up 51.8
CN(C)c1nc(SCCOC(=O)COc2ccc(Cl)cc2Cl)nc(N(C)C)n1	none
Cc1nc2[nH]c(=O)c3c(n2n1)NC1=C(C(=O)CC(C)(C)C1)C3c1ccccc1 (centres undefined)	none
O=c1c(Cl)c(Cl)cnn1Cc1nnc(-c2ccc(Cl)cc2)o1	PGC1a acetyl up 72.9
CC(=O)Nc1ccc(Sc2ccc([N+](=O)[O-])o2)cc1	PGC1a acetyl up 437.6
CNC(=O)COC(=O)c1cc(-c2ccco2)nc2ccccc12	none
Cc1ccc(C(=O)N2CCN(c3ccc(NC(=S)NC(=O)c4cccs4)cc3)CC2)cc1	PGC1a acetyl up 52.6
NC(=O)c1oc2ccccc2c1NC(=O)C1CC(=O)N(c2ccccc2)C1 (centres undefined)	none
CC(=O)NC(=S)Nc1ccc(NC(=O)COc2ccc(Cl)cc2Cl)cc1	PGC1a acetyl up 76.3
Cc1ccc(-c2cc(C(=O)NCC3CCCO3)c3ccccc3n2)cc1C (centres undefined)	none
COc1ccc(CCNC(=O)C2CCN(C(=O)c3ccc(F)cc3)CC2)cc1OC	none
O=C1CC(Sc2nnc(-c3ccccc3O)o2)C(=O)N1c1ccccc1 (centres undefined)	PGC1a acetyl up 86.4
CCc1ccc(NC(=O)C2CC=CCC2C(=O)O)cc1 (centres undefined)	PGC1a acetyl up 82.1
CCN(CC)S(=O)(=O)c1ccc(C(=O)Nc2cc(S(=O)(=O)N3CCOCC3)ccc2O)cc1	none
CCCSc1nnc(Sc2nnnn2-c2ccccc2)s1	PGC1a acetyl up 84.4
COc1ccc2c([N+](=O)[O-])c(N3CCCC3)[nH]c2c1	none
Cc1cccc(-c2ccc(C3[C@@H]4CN(C(=O)C5CCCCC5)C[C@H]3N4)cc2)c1 (some centres undefined)	PGC1a acetyl up 74
CCCOc1ccccc1-n1sc2c(c1=S)-c1cc(OC)cc3c1N(C(=O)C3=O)C2(C)C	none
CC(C)C#Cc1ccc2c(c1)O[C@@H](CN(C)C(=O)C1CC1)[C@@H](C)CN([C@@H](C)CO)S2(=O)=O	none
O=c1c2cn(Cc3ccc(F)cc3)c3ccc(F)cc3c-2nn1Cc1ccc(F)cc1	none
O=C1C=CC(=O)c2c(O)c(N3CCN(CCO)CC3)c(Cl)c(O)c21	none
OC(c1ccccc1)(C1CCCCC1)C(CN1CCOCC1)c1ccccc1 (centres undefined)	PGC1a acetyl up 56.8
CC1(C)CC(=O)C=C(NCc2ccco2)C1	none
